In brackets after ≈: the same amount, converted by molar mass. Entries after “also recorded” stand apart in the source; their conditions may differ. Like-named read-outs stand apart in the source and are kept apart here.
Assays:
[1] = system: VRE strains; assay: MIC in ambient air versus 5% CO2 on representative enterococcal strains; assay type: cell-based, Enterococcus; settings: five representative enterococcal strains
Procedure, shortened: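 CLSI broth microdilution. Enterococci grown overnight on trypticase soy agar at 37 °C, adjusted to 0.5 McFarland, then diluted in TSB to about 5 × 10^5 CFU/mL. Compounds from 10 mg/mL DMSO stocks serially diluted.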

[2] = system: Caco-2; settings: cited from earlier work
[3] = system: plasma protein; settings: cited from earlier work
[4] = system: E. faecium ATCC 700221; assay: Time-kill assay; assay type: cell-based; settings: 5× MIC, 24 hours, 37 °C
[5] = In vivo pharmacokinetics, oral gavage; parameters: species or system mice; settings: male, ICR, mouse, plasma, 10 mg/kg
[6] = system: panel of VRE isolates; assay: MIC50/MIC90 over panel of eleven VRE clinical isolates; assay type: cell-based, E. faecium, E. faecalis; settings: Enterococcus
[7] = system: Caco-2; assay: Bi-directional Caco-2 permeability; assay type: in vitro ADME, human
Procedure, shortened: (§1)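 Bidirectional (A→B and B→A) transport across Caco-2 monolayers, run by a contract lab. Donor/receiver pH 6.5/7.4. Concentrations measured as chromatographic peak areas. Papp (10^-6 cm/s) derived from end-point receiver concentration, incubation time, monolayer area and mid-point donor concentration. Recovery (%) = donor plus receiver amounts at end, relative to donor amount at time zero.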

[8] = Aqueous solubility; assay type: physicochemical; settings: for solubility at 24 h: PBS buffer, pH 7.4
[9] = Bi-directional Caco-2 permeability; assay type: in vitro ADME, human; settings: human, Caco-2
Procedure, shortened: as §1

[10] = system: E. faecium HM-965; assay: MIC, broth microdilution; assay type: cell-based
Procedure, shortened: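 MIC by CLSI broth microdilution against E. faecium HM-965. Cells grown overnight on trypticase soy agar at 37 °C, set to 0.5 McFarland, and diluted in TSB to about 5 × 10^5 CFU/mL. Compounds from 10 mg/mL DMSO stocks serially diluted in plates.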

CC(=O)Nc1nnc(S(N)(=O)=O)s1 [AZM, N-(5-sulfamoyl-1,3,4-thiadiazol-2-yl)acetamide]
activity against VRE strains in presence of 5% CO2 [1]: inactive
Papp A → B ([2]; Caco-2, pH 6): 0.19^f 10^−6 cm/sec
Papp B → A ([2]; Caco-2, pH 6): 0.77^f 10^−6 cm/sec
apparent permeability coefficient, Papp, low-permeable drug class ([2]; Caco-2): < 5e+12 ×10⁻⁶ cm/s
net transport (A➔B) with P-gp inhibitors ([2]; Caco-2): up to 1.92
net transport (A➔B) [2]: 0.24
plasma protein binding [3]: over 90%
bacteriostatic or bactericidal activity [4]: bacteriostatic

NS(=O)(=O)c1nnc(NC(=O)CC2CCCCC2)s1 [Compound 20, 2-Cyclohexyl-N-(5-sulfamoyl-1,3,4-thiadiazol-2-yl)acetamide]
activity against VRE strains in presence of 5% CO2 [1]: inactive

NS(=O)(=O)c1nnc(NC(=O)CCC2CCCCC2)s1 [Compound 22, 3-Cyclohexyl-N-(5-sulfamoyl-1,3,4-thiadiazol-2-yl)propanamide]
concentration at 1440 min [5]: 0 ng/mL
MIC90 ([6]; read-out: MIC90 converted to molar cellular potency): 0.0942 µM
bacteriostatic or bactericidal activity [4]: bacteriostatic
net transport (A➔B) ([7]; Caco-2, pH 6.5/7.4): 0.46
maximum solubility relative to MIC against E. faecium HM-965 [8]: approximately 1500 fold
solubility at 24 h [8]: 10.4 µg/mL (≈ 32.7 µM)

NS(=O)(=O)c1nnc(NC(=O)CN2CCOCC2)s1 [Compound 26, 2-(Morpholin-1-yl)-N-(5-sulfamoyl-1,3,4-thiadiazol-2-yl)acetamide]
bacteriostatic or bactericidal activity [4]: bacteriostatic
recovery [9]: 83%
concentration of molecule in the receiver chambers ([7]; Caco-2 permeability assay): below the limit of detection
maximum solubility relative to MIC against E. faecium HM-965 [8]: approximately 40 fold
solubility at 24 h [8]: 39 µg/mL (≈ 127 µM)

NS(=O)(=O)c1nnc(NCC2CCCCC2)s1 [Compound 30, 5-((cyclohexylmethyl)amino)-1,3,4-thiadiazole-2-sulfonamide]
anti-VRE activity (in words) [10]: inactive against VRE

CC(=O)Nc1nnc(S(C)(=O)=O)s1 [Compound 33, N-(5-(Methylsulfonyl)-1,3,4-thiadiazol-2-yl)acetamide]
anti-VRE activity (in words) [10]: abolished the anti-VRE activity; also recorded: inactive against VRE strains; also recorded: complete loss of activity

CC(=O)Nc1ncc(S(N)(=O)=O)s1 [Compound 34, N-(5-sulfamoylthiazol-2-yl)acetamide]
anti-VRE activity (in words) [10]: abrogated activity against VRE; also recorded: complete loss of anti-VRE activity

CC(=O)Nc1ccc(S(N)(=O)=O)cc1 [Compound 35, N-(4-sulfamoylphenyl)acetamide]
anti-VRE activity (in words) [10]: complete loss of activity

CC(=O)NC[C@H]1CN(c2ccc(N3CCOCC3)c(F)c2)C(=O)O1 [linezolid, reference compound]
bacteriostatic or bactericidal activity [4]: bacteriostatic

CN[C@H](CC(C)C)C(=O)N[C@H]1C(=O)N[C@@H](CC(N)=O)C(=O)N[C@H]2C(=O)N[C@H]3C(=O)N[C@H](C(=O)N[C@H](C(=O)O)c4cc(O)cc(O)c4-c4cc3ccc4O)[C@H](O)c3ccc(c(Cl)c3)Oc3cc2cc(c3O[C@@H]2O[C@H](CO)[C@@H](O)[C@H](O)[C@H]2O[C@H]2C[C@](C)(N)[C@H](O)[C@H](C)O2)Oc2ccc(cc2Cl)[C@H]1O [vancomycin, reference compound]
MIC90 [6]: > 64 µg/mL
